Shown are actives, neighbours in structure and some others; about 7.9% of the full set was active somewhere.
RORA act – activators of orphan receptor RORA, primary screen, cell-based, luminescence; CHO-K1 Gal4-RORA LBD luciferase reporter; percent increase over mock-subtracted basal signal; activation, % at 10 µM; hit rate 1.5% among 65,000; AID 560, 2006;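 active = activation above the mean of all tested compounds plus 3 SD, cut at about 49% in these data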;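 note: 0% = DMSO-treated RORA cells and 100% = added signal equal to DMSO minus mock-transfected cells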
Target sequence (P35398 whole entry, looked up, the tested form may be a part): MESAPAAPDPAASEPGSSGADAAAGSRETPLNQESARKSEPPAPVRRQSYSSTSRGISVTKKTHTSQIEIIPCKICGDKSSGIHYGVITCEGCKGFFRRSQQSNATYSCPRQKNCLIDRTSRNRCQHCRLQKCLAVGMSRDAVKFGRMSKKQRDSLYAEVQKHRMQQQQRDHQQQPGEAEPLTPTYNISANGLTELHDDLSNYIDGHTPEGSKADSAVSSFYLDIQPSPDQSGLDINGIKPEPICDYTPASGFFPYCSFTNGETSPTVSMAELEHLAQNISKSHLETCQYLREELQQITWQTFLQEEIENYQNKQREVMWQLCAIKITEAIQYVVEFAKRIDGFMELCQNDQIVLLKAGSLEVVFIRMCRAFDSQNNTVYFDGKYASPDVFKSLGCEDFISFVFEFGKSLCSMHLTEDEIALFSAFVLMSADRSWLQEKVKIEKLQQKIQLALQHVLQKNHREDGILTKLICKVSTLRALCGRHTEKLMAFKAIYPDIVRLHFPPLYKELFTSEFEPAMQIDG
HEK293 NFkB inh – inhibitors of PMA/ionomycin-induced NF-kB reporter, primary screen, antigen receptor NF-kB inhibitor project, cell-based, HEK-293 luciferase reporter, luminescence; HEK-293 NF-kB luciferase reporter; inhibition, % at 3 µM; hit rate 0.21% among 62,000; AID 465, 2006;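 active = inhibition above the mean of all tested compounds plus 3 SD, cut at about 40% in these data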;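 note: 0% = stimulated DMSO wells and 100% = 10 µM reference inhibitor 5653914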
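System: NF-kB luciferase reporter HEK-293 cells | Replication: Single test | Control set: DMSO vs reference inhibitor | Evaluation: % inhibition | Schedule: 1 h pretreatment, 16 h stimulation, 37 °C | Probe or stimulus: PMA with ionomycin | Compound dosing: One dose, 3 µM | Detection: Luciferase luminescence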
D1 allo mod – D1 CRE-luciferase signal change, two-sided – cell-based, HEK293 D1, dopamine EC30, D1 allosteric modulator project, primary screen; hit rate 5.9% among 58,000; dopamine EC30 potentiation; actives deviate in either direction; D(1A) dopamine receptor (Homo sapiens), P21728; B-score at 10 µM;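 active = luminescence count or its row- and column-corrected plate score outside the 99.7% band of the plate's sample wells, on either side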
SF-1 act – activators of human SF-1, primary screen, cell-based, CHO-K1, Gal4-SF-1 LBD, luciferase luminescence | CHO-K1 Gal4-SF-1 LBD luciferase reporter; % increase over DMSO SF-1-specific signal | activation, % at 10 µM | hit rate 1.9% among 65,000;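 active = activation above the mean activation of all tested compounds plus 3 SD, cut at about 50% in these data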
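material = CHO-K1 cells with Gal4–hSF-1 LBD chimera plus Gal4-driven luciferase | compound = 10 µM single point, 1% DMSO | incubation = 20 h compound exposure at 37 °C after 1 h cell settling | measured by = SteadyLite luciferase luminescence | evaluation = percent activation relative to DMSO median and mock-transfected background | control set = DMSO negative control and −SF1 background wells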
JNK3 blocker – JNK3 kinase activity inhibitors, primary screen, biochemical, human, purified enzyme; Mitogen-activated protein kinase 10 (Homo sapiens), P53779; HTS; inhibition, % at 8 µM; hit rate 0.61% among 60,000; AID 746, 2007; in the data active = inhibition above about 17%;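 note: 0% = DMSO and 100% = reference inhibitor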
An asterisk follows results filed as active; · = no result given.

SMILES | RORA act | HEK293 NFkB inh | D1 allo mod | SF-1 act | JNK3 blocker
Nc1c(C(=O)NC2CCCC2)sc2nc(-c3cccs3)ccc12 | 20.1 | 14.3 | 0.464 | 59.7* | -2.5
Cc1ccc2c(CC(=O)N3CCc4ccccc43)coc2c1 | 48.0 | -11.5 | -0.313 | 86.6* | 2.6
c1cncc(-c2nc(Oc3ccc(-c4nnco4)cc3)c3c4c(sc3n2)CCCC4)c1 | -0.5 | -12.3 | 0.394 | -3.1 | 7.2
O=C(Nc1ccc2c(c1)OCO2)c1ccc(Br)s1 | 68.8* | -39.1 | -3.16 | 48.6 | -4.0
CCOC(=O)/C=C1\CC(=O)Nc2cc(C)c(C)cc2N1 | -5.8 | 8.0 | 1.23 | -12.3 | 1.9
CCNc1nc(N)c(C(=O)c2ccc(Cl)s2)s1 | 49.8* | -16.0 | 0.406 | 31.4 | 13.3
S=C(c1ccc(-c2ccccc2Cl)o1)N1CCOCC1 | 54.3* | -23.5 | -0.0979 | 37.4 | 1.9
C=CS(=O)(=O)c1ccc(Oc2ccc(S(=O)(=O)C=C)cc2)cc1 | -94.5 | 81.2* | -4.79* | -96.6 | 8.3
O=C(Nc1ccc2c(c1)OCCO2)c1ccc(Br)o1 | 32.9 | · | · | 58.8* | 12.7
COc1ccc(C(=O)OCC(=O)c2cc(OC)ccc2OC)c(OC)c1 | 9.1 | -0.6 | 0.0169 | 5.3 | ·
Cc1ccc(C2/C(=C(/O)c3cnn(-c4ccccc4)c3C)C(=O)C(=O)N2CCN2CCOCC2)o1 (stereo not given) | 21.8 | · | 0.0602 | 54.5* | -6.0
O=C(CSc1nnnn1-c1ccc2c(c1)OCCO2)c1cccc2c1OCCO2 | -0.3 | -0.6 | 1.67 | -5.7 | -2.0
CCOC(=O)C1(CC)NC(c2cccc(F)c2)C2C(=O)N(CC)C(=O)C21 (stereo not given) | -16.6 | 5.2 | -0.244 | 0.3 | 5.0
CCOc1ccc2nc(N3CCC(C(=O)N4CCN(c5ccccn5)CC4)CC3)sc2c1 | 73.3* | 10.1 | · | 15.3 | 1.4
CC(=O)Nc1nc2c(c3c1c(=O)oc1ccccc13)CC(C)CC2 (stereo not given) | -22.2 | 10.7 | -0.0927 | 4.4 | 4.4
CC1CN(S(=O)(=O)c2ccc(Cl)c(C(F)(F)F)c2)CC(C)O1 (stereo not given) | -18.9 | 18.8 | -0.5 | -19.3 | ·
COc1ccc(NC(=O)C2CCCCN2CC(=O)OCc2ccccc2)cc1OC (stereo not given) | 9.4 | 6.6 | 0.0724 | 0.3 | -0.4
C=CCOC(=O)c1[nH]c2c(c1C)C(=O)CC(c1cc(OC)c(OC)c(OC)c1)C2 (stereo not given) | -23.7 | 16.8 | -3.2* | -52.4 | -2.8
Nc1nnc(N2CCCCC2)s1 | -6.2 | 9.0 | 0.33 | 3.5 | -5.0
COc1ccccc1OCC(=O)c1[nH]c(C)c(C(C)=O)c1C | -41.7 | 26.0 | -0.123 | -50.4 | -5.0
COC(=O)c1sc(NC(=O)c2cnccn2)c(C(=O)OC)c1C | 1.4 | 15.1 | 0.431 | 1.9 | 2.9
CCN1CCCC1CNC(=O)Cn1cnc2sc(C)c(S(=O)(=O)N3CCC(C)CC3)c2c1=O (stereo not given) | 4.8 | 1.6 | -0.264 | -9.5 | ·
CCCc1noc(-c2ccc(-c3ccccc3)cc2)n1 | 56.8* | -42.8 | 2.12 | 55.2* | 4.6
CCCC(=O)Nc1c(C)nn(C(=O)CCC)c1C | 11.6 | 13.8 | 0.366 | -3.9 | 1.1
Cc1ccc(N2CC(C(=O)Nc3nccs3)CC2=O)cc1 (stereo not given) | -14.8 | 13.0 | -7.44* | 0.7 | 3.5
SMILES | RORA act | HEK293 NFkB inh | D1 allo mod | SF-1 act | JNK3 blocker
COCCn1c(SCC(=O)OC(C)C)nnc1-c1ccccc1 | -13.7 | 10.8 | 1.68 | -7.5 | -2.3
CCn1c(SCC(=O)N2CCC(C(N)=O)(N3CCCCC3)CC2)nnc1-c1ccccc1 | 3.2 | 14.8 | -1.21 | -4.6 | -1.3
COCCn1c(C)cc(C(=O)COC(=O)C23CC4CC(CC(O)(C4)C2)C3)c1C | 12.9 | -26.0 | -4.62* | 77.2* | -7.0
N#CCCCSc1nnc(-c2ccccn2)o1 | 29.2 | -9.9 | 0.149 | -6.5 | -5.3
CCc1nnc2c3cnn(-c4ccccc4)c3ncn12 | 83.1* | 5.5 | 0.296 | 0.8 | 9.4
Cc1ccc(-n2c(=O)[nH]cc(C(=O)Nc3ccc4c(c3)OCCO4)c2=O)cc1 | 7.5 | 11.1 | -5.04* | -2.8 | -1.3
Clc1ccc(-c2cn3c(n2)CCC3)cc1 | 21.6 | · | · | 72.5* | 4.6
COc1ccc(-c2csc(Cc3nnc(N4CCOCC4)n3-c3ccccc3)n2)cc1 | -10.8 | 14.7 | 0.178 | 0.8 | ·
CCOC(=O)C1=C(C)NC(=O)NC1c1cc(C)sc1C (stereo not given) | -25.4 | 26.2 | -1.13 | -4.3 | -2.0
O=C(c1cc2ccccc2c(=O)o1)N1CCc2ccccc2C1 | -0.6 | 14.1 | -0.214 | -7.5 | -2.5
COc1cccc2c(=O)c(C/C=C(/C)Cl)c(C)[nH]c12 | 5.4 | 20.9 | 0.166 | 2.3 | 18.4*
O=C(NCCC1=CCCCC1)c1cnc2n(c1=O)CCS2 | 33.5 | -23.2 | 2.11 | 51.3* | -2.5
Fc1cccc(Cl)c1CSc1nnc(COc2cccc3cccnc23)o1 | -5.7 | 9.9 | 0.536 | 4.6 | ·
O=C(OCc1nnc(-c2ccccc2)o1)c1cn(-c2ccccc2)nc1-c1ccccc1 | 18.4 | -3.9 | · | 9.7 | ·
Cc1ccc(S(=O)(=O)n2nc(-c3ccco3)nc2SCc2ccccc2)cc1 | 20.1 | -1.2 | 0.00232 | 3.9 | -7.7
O=C(Nc1ccccc1Cl)N1CCN(c2ccc3nnc(-c4ccc(F)cc4)n3n2)CC1 | -13.4 | 22.7 | 1.1 | 7.0 | -1.2
Cc1nn(-c2nc3ccccc3s2)c(N)c1-c1ccccc1 | 43.3 | -45.4 | 0.016 | 60.0* | -7.4
c1ccc(OCc2nc(-c3ccccc3)no2)cc1 | 39.9 | 4.0 | -0.47 | 55.5* | 0.0
Cn1nccc1C(=O)OCC(=O)Nc1nc(-c2ccccc2)cs1 | 45.7 | 6.3 | -1.79 | 49.6* | 6.6
Cc1cc(NC(=O)c2ccc3c(c2)OCCO3)no1 | -58.9 | 19.2 | -6.39* | -51.0 | -2.9
CCOC(=O)c1[nH]c(C)c(C(=O)Nc2ccccc2F)c1C | 110.5* | 4.4 | 0.972 | 82.6* | 0.3
O=C(Nc1ccc(Nc2ccccc2)cc1)c1ccc(Br)o1 | 49.4* | -7.8 | -0.943 | 47.4 | -2.6
COc1ccc(-c2c3c([nH]c(=S)c2C#N)CCC3)cc1 | -7.5 | · | · | -8.0 | 46.0*
CCCS(=O)(=O)N1CCCC(C(=O)N2CCN(C(=O)OCC)CC2)C1 (stereo not given) | 2.4 | 10.0 | 0.00225 | 1.3 | -0.8
O=C(Nc1ccc(N2CCCCC2)c(Cl)c1)c1cccnc1 | 38.5 | 36.0 | 0.0137 | 75.1* | -2.5
Cc1ccccc1OCC(O)Cn1c(=N)n(CCN2CCOCC2)c2ccccc21 (stereo not given) | -9.4 | 17.1 | -4.85* | 7.8 | ·

High-throughput results deposited in PubChem BioAssay by several laboratories.
